Key:
D(2) dopamine receptor = D(2) dopamine receptor (Homo sapiens, UniProt P14416); test: Ability to displace [3H]spiperone binding to CHO cells stably expressing dopamine receptor D2; assay type: cell-based
[1] = molecular target: 5-hydroxytryptamine receptor 2A (Homo sapiens, UniProt P28223); test: Ability to displace [3H]ketanserin binding to human 5-hydroxytryptamine 2A receptor stably expressed in CHO cells; assay type: cell-based
Summary of the method: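 Membranes from CHO cells stably expressing human 5-HT2A, homogenized in 50 mM Tris-HCl pH 7.5, at 2 mg wet weight/mL. Ki from nonlinear least-squares regression, geometric mean of at least three determinations.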

[2] = Terminal half-life following iv dosing in dog, measured over 48 hr; assay type: ADME, organism-based, Canis lupus familiaris; conditions: in vivo
[3] = Terminal half-life following iv dosing in rat, measured over 48 hr; assay type: ADME, organism-based; conditions: in vivo
[4] = molecular target: T1, 5-hydroxytryptamine receptor 2C (Homo sapiens, UniProt P28335); test: Ability to displace [3H]mesulergine binding to human 5-hydroxytryptamine 2C receptor stably expressed in CHO cells; assay type: cell-based
T1 sequence (P28335 whole entry): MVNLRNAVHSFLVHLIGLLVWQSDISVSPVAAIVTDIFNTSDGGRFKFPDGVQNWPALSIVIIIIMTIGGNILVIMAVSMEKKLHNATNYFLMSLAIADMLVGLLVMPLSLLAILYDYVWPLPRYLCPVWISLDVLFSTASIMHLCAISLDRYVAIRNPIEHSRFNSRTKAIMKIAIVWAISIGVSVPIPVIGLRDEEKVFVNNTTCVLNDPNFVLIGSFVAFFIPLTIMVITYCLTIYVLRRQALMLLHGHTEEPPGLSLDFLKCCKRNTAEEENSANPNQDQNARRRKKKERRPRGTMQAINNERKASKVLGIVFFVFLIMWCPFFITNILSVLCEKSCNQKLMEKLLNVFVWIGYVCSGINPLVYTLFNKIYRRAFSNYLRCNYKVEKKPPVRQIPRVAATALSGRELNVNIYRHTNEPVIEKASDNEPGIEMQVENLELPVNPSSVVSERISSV

[5] = molecular target: T2, Adrenergic receptor alpha-1 (Rattus norvegicus, UniProt P15823+P23944+P43140); test: Ability to displace [3H]-prazosin binding to rat cortical membranes expressing Alpha-1 adrenergic receptors
T2 sequence (P15823 whole entry): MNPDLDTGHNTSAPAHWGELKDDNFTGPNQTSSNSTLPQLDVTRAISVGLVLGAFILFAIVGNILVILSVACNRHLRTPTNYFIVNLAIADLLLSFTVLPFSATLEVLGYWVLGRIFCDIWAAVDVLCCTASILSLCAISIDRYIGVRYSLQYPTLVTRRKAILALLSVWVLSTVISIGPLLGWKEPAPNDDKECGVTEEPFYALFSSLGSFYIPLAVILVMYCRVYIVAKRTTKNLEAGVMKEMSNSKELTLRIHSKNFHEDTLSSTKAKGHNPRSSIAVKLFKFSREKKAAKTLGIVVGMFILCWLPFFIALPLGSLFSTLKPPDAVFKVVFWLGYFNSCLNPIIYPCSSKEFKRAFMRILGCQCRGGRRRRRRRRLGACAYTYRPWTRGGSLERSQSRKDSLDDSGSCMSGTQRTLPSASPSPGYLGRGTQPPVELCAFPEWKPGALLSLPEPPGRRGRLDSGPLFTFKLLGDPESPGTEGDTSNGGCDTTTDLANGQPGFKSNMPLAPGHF
T2 sequence (P23944 whole entry): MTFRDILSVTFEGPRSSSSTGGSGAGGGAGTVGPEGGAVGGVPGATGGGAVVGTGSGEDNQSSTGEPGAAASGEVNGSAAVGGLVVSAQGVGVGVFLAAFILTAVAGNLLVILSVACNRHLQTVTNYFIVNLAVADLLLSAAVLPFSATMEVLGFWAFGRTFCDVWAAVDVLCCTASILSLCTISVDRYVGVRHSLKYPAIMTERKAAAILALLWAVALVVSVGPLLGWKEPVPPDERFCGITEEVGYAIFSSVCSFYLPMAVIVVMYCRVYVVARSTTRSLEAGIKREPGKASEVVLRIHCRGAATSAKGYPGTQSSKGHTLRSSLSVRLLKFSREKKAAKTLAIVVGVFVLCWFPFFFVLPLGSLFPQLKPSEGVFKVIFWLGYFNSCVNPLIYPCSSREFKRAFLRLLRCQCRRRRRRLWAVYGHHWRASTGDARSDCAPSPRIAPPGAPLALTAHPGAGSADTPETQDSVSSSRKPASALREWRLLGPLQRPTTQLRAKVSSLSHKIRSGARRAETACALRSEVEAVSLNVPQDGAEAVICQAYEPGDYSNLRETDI
T2 sequence (P43140 whole entry): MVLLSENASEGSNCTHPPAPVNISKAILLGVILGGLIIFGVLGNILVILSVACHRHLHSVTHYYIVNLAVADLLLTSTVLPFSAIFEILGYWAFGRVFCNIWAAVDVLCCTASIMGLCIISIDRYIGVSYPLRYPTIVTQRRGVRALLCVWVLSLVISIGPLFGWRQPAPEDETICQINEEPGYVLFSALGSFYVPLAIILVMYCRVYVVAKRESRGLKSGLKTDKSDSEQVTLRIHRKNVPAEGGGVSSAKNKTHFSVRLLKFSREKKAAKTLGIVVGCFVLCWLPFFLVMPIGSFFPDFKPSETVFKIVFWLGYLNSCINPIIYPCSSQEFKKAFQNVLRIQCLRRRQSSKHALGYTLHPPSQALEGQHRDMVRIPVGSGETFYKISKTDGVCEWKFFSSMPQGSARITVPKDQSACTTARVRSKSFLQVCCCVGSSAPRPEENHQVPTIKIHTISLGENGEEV

[6] = Bioavailability in rat (dose 0.5-2 mg/kg i.v. and p.o.); assay type: ADME, organism-based; conditions: in vivo, po
Summary of the method: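 Male Sprague-Dawley rats (~300 g), jugular-cannulated, three per route. Dosing by i.v. tail-vein bolus and oral gavage, each in a suitable vehicle. Serial jugular blood samples taken; plasma extracted with ethyl acetate against an internal standard. Analysis by LC-MS with single ion recording. F from model-independent parameters.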

[7] = Bioavailability in dog (dose 0.5-2 mg/kg i.v. and p.o.); assay type: ADME, organism-based, Canis lupus familiaris; conditions: in vivo, po
Summary of the method: (§1)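 Female Beagle dogs (10-12 kg), three per route; i.v. cephalic-vein bolus (1 mL/kg PEG 300/water) and oral gavage (5 mL/kg of 0.5% methocel A4C suspension), 0.5-2 mg/kg. Serial blood to 24 h; plasma extracted with ethyl acetate, LC-MS. Model-independent bioavailability and terminal half-life after i.v. dosing.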

[8] = Terminal half-life following iv dosing in rat; assay type: ADME, organism-based; conditions: in vivo
[9] = Terminal half-life following iv dosing in dog; assay type: ADME, organism-based, Canis lupus familiaris; conditions: in vivo; summary of the method: as §1
[10] = molecular target: Voltage-gated inwardly rectifying potassium channel KCNH2 (Homo sapiens, UniProt Q12809); test: Displacement of [3H]dofetilide from HEK cells expressing hERG voltage dependent IKr potassium channel Kv11.1
Voltage-gated inwardly rectifying potassium channel KCNH2, sequence (Q12809 whole entry): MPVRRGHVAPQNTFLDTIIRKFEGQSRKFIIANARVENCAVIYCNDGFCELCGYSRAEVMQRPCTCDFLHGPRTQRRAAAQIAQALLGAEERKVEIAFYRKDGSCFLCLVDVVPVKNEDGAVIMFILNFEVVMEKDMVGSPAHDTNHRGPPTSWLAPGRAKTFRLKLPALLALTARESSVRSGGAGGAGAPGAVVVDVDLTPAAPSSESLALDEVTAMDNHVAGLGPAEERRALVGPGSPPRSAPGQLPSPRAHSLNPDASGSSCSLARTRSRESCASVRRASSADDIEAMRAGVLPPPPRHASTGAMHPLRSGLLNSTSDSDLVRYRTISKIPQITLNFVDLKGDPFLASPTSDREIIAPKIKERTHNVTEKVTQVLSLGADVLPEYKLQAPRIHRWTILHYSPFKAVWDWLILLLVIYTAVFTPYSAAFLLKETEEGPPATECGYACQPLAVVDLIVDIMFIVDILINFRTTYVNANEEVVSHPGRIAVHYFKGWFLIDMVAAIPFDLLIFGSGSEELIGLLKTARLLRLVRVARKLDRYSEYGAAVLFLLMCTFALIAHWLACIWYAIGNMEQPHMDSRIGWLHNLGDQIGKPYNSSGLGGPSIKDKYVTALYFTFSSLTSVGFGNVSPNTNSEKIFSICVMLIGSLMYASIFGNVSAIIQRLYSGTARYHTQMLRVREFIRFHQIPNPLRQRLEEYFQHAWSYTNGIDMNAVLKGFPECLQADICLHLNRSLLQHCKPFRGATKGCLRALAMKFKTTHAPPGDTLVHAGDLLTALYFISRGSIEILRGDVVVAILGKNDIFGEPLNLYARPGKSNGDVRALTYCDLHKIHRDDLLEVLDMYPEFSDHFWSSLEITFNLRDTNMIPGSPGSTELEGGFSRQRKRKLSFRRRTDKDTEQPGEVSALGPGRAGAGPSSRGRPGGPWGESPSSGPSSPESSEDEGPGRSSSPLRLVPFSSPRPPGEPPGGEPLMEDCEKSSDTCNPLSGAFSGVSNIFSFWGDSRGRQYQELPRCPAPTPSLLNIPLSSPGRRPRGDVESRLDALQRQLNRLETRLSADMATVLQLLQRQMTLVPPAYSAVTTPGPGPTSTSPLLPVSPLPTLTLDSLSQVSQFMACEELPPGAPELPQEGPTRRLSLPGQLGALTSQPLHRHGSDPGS

[11] = Maximum blood concentration after oral dosing at 2 mg/kg in rat; assay type: ADME, organism-based; set-up: dose 2 mg/kg, route oral
Summary of the method: (§2)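 Male Sprague-Dawley rats (~300 g) gavaged at 2 mg/kg (5 mL/kg of 0.5% methocel A4C suspension), five rats; one rat culled per time point up to 4 h for blood. Samples get internal standard and are extracted into ethyl acetate, then LC-MS single ion recording.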

[12] = Area under the concentration-time curve for 0-4 hr after 2 mg/kg po in rat; assay type: ADME, organism-based; set-up: time < 4 hr, dose 2 mg/kg, route oral; conditions: in vivo; summary of the method: as §2

D(2) dopamine receptor, sequence (P14416 whole entry): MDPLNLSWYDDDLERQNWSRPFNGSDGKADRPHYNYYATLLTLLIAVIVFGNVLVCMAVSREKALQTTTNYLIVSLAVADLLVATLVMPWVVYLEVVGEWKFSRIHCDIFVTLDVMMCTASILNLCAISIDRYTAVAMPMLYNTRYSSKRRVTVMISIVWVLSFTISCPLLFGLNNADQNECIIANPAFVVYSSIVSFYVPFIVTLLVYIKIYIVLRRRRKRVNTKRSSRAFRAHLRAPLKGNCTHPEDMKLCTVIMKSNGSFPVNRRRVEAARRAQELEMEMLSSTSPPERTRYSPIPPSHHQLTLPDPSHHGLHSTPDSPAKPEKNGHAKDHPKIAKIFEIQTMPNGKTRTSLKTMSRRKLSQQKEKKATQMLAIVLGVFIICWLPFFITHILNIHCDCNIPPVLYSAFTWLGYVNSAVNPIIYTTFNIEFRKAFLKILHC
5-hydroxytryptamine receptor 2A, sequence (P28223 whole entry): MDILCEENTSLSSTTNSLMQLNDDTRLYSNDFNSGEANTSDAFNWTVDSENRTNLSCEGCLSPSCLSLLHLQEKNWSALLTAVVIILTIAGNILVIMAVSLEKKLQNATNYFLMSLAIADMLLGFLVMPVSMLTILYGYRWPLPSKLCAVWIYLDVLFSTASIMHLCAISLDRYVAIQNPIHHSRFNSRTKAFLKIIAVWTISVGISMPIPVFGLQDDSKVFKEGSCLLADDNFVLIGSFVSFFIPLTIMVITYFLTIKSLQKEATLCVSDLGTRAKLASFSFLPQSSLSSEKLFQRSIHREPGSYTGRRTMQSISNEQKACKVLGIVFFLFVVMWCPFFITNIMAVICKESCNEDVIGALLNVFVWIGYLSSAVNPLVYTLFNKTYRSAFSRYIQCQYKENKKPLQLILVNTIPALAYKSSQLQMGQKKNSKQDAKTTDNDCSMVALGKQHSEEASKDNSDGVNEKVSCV

SMILES | Ki (D(2) dopamine receptor) [nM] | Ki [1] [nM] | Ki [4] [nM] | Ki [5] [nM] | also measured
F[C@H]1CCNC[C@@H]1c1c(-c2ccccc2)[nH]c2ccccc12 | > 1700 | 220 | – | – | –
Fc1ccc2c([C@@H]3CNCC[C@H]3F)c(-c3ccccc3)[nH]c2c1 | – | – | – | – | half-life [2]: 6.4 h; half-life [3]: 12 h
F[C@@H]1CCNC[C@H]1c1c(-c2ccccc2)[nH]c2ccccc12 | > 1700 | 0.43 | 19 | 25 | bioavailability [6]: 18%; bioavailability [7]: 37%; half-life [8]: 1.4 h; half-life [9]: 7.4 h
CN1CCCCC1c1c(-c2ccccc2)[nH]c2ccccc12 (stereo not given) | > 1700 | 14 | 2000 | 99 | –
Fc1ccc2c([C@@H]3CNCC[C@H]3F)c[nH]c2c1 | – | 70 | – | – | –
CN1CCN(C)C(c2c(-c3ccccc3)[nH]c3ccccc23)C1 (stereo not given) | > 1600 | 320 | – | – | –
Fc1ccc2c([C@@H]3CNCC[C@H]3F)c(C3CCCCC3)[nH]c2c1 | > 1600 | 0.25 | 5 | 21 | –
Fc1ccc2[nH]c(-c3ccccc3)c([C@@H]3CNCC[C@H]3F)c2c1 | > 1600 | 4 | 500 | 210 | Ki [10]: > 7000 nM
COC(=O)c1[nH]c2cc(F)ccc2c1[C@@H]1CNCC[C@H]1F | > 1600 | 10.4 | > 2000 | 7.3 | –
c1ccc(CCN2[C@@H]3CC[C@H]2CC(c2c(-c4ccccc4)[nH]c4ccccc24)C3)cc1 (stereo not given in full) | 1000 | 1.2 | 400 | 250 | Cmax [11]: 210 ng/mL; AUC(0-t) at 4 h [12]: 126 ng·h/mL; bioavailability [6]: 18%; Ki [10]: 18 nM; half-life [8]: 2.3 h
O=C(Nc1ccccc1)c1[nH]c2cc(F)ccc2c1[C@@H]1CNCC[C@H]1F | > 1600 | 0.09 | 48 | 3.9 | Cmax [11]: 3 ng/mL; AUC(0-t) at 4 h [12]: 8 ng·h/mL
F[C@@H]1CCNC[C@H]1c1c(-c2ccccc2)[nH]c2c(Cl)cccc12 | > 1600 | 0.69 | 154 | 6.7 | –
Fc1ccc2c([C@@H]3CNCC[C@H]3F)c(-c3cccnc3)[nH]c2c1 | > 1600 | 0.35 | 85 | 7.3 | –

Now from value to compound, other results behind:

Ki (D(2) dopamine receptor) [nM] | Ki [1] [nM] | Ki [4] [nM] | Ki [5] [nM] | SMILES | also measured
> 1600 | 0.46 | 132 | 27 | Fc1cccc2c([C@@H]3CNCC[C@H]3F)c(-c3ccccc3)[nH]c12 | –
1600 | 18 | – | – | c1ccc(-c2[nH]c3ccccc3c2C2CNCCO2)cc1 (stereo not given) | –
1400 | 0.34 | – | 8.5 | Fc1ccc2c([C@@H]3CNCC[C@H]3F)c(-c3cccc4ccccc34)[nH]c2c1 | Ki [10]: 110 nM
900 | 0.12 | 19 | 2.9 | Fc1ccc(-c2[nH]c3cc(F)ccc3c2[C@@H]2CNCC[C@H]2F)cc1 | Cmax [11]: 149 ng/mL; AUC(0-t) at 4 h [12]: 350 ng·h/mL; Ki [10]: 1600 nM
> 1600 | 10.2 | – | 40 | F[C@@H]1CCNC[C@H]1c1c(-c2ccccc2)[nH]c2ccc(Cl)cc12 | –
28 | 0.09 | 16 | 1.1 | Fc1ccc(-c2[nH]c3cc(F)ccc3c2C2CCCNC2)cc1 (stereo not given) | Ki [10]: 1300 nM
> 1600 | – | 400 | 2100 | c1ccc(-c2[nH]c3ccccc3c2C2CCNCC2)cc1 | Ki [10]: 5700 nM
1600 | 20 | 2000 | 47 | c1ccc(CN2CCCC(c3c(-c4ccccc4)[nH]c4ccccc34)C2)cc1 (stereo not given) | –
> 1600 | 2.3 | – | 16 | F[C@@H]1CCNC[C@H]1c1c(-c2ccccc2)[nH]c2cc(Cl)ccc12 | –
> 1600 | 0.54 | – | 3.6 | Fc1ccc2c([C@@H]3CNCC[C@H]3F)c(-c3ccoc3)[nH]c2c1 | –
> 1600 | 3.3 | – | – | O[C@@H]1CCNC[C@H]1c1c(-c2ccccc2)[nH]c2ccccc12 | –
> 1300 | 0.99 | 89 | 21 | c1ccc(-c2[nH]c3ccccc3c2C2CCCNC2)cc1 (stereo not given) | Cmax [11]: 26 ng/mL; AUC(0-t) at 4 h [12]: 47 ng·h/mL
350 | 0.48 | – | 25 | c1ccc(CCN2CCC(c3c(-c4ccccc4)[nH]c4ccccc34)CC2)cc1 | bioavailability [7]: 4%; half-life [8]: 5.3 h; half-life [9]: 9.8 h
28 | 4.7 | 150 | 30 | CN1CCCC(c2c(-c3ccccc3)[nH]c3ccccc23)C1 (stereo not given) | Ki [10]: 9600 nM
1600 | 0.11 | 50 | 2.8 | Fc1ccc2c([C@@H]3CNCC[C@H]3F)c(-c3ccsc3)[nH]c2c1 | Ki [10]: 1500 nM
500 | 59 | 2400 | – | c1ccc(CCN2CCCC(c3c(-c4ccccc4)[nH]c4ccccc34)C2)cc1 (stereo not given) | –
500 | 0.23 | – | 2.1 | Fc1ccc2c([C@@H]3CNCC[C@H]3F)c(-c3ccc4ccccc4c3)[nH]c2c1 | Ki [10]: 500 nM
> 1300 | 26 | 2500 | – | O=C1NCCN1CCN1CCCC(c2c(-c3ccccc3)[nH]c3ccccc23)C1 (stereo not given) | Cmax [11]: 85 ng/mL; AUC(0-t) at 4 h [12]: 217 ng·h/mL

From ChEMBL document CHEMBL1134475, “3-(4-Fluoropiperidin-3-yl)-2-phenylindoles as high affinity, selective, and orally bioavailable h5-HT(2A) receptor antagonists” (J Med Chem, 2001)
